Non-standard residues stand in square brackets, D forms with d. Residues, ends and D or L forms follow the SMILES beside them. NMeL = CN[C@@H](CC(C)C)C(=O)O; NMeV = CN[C@H](C(=O)O)C(C)C; Nva = CCC[C@H](N)C(=O)O; Sar = CNCC(=O)O
Tests used:
[1] = Permeability across apical to basal side in human Caco-2 cells assessed as drug recovery measured at 0.5 to 2 hrs by LC-MS analysis relative to control; type: ADME, cell-based; conditions: time 0.5-2 hrs, read-out: Drug recovery
[2] = Permeability across basal to apical side in human Caco-2 cells assessed as drug recovery measured at 0.5 to 2 hrs by LC-MS analysis relative to control; type: ADME, cell-based; conditions: time 0.5-2 hrs, read-out: Drug recovery
[3] = Permeability across apical to basal side in human Caco-2 cells assessed as drug recovery preincubated with verapamil for 30 mins followed by compound addition measured at 0.5 to 2 hrs by LC-MS analysis relative to control; type: ADME, cell-based; conditions: for recovery: Caco-2, with verapamil (concentration not stated), time 1-2.5 hrs, read-out: Drug recovery
[4] = Effective permeability in PBS buffer assessed as mass retention measured after 18 hrs by PAMPA based LC-MS analysis; type: ADME
[5] = Permeability across apical to basal side in human Caco-2 cells measured at 0.5 to 2 hrs by LC-MS analysis; type: ADME, cell-based; conditions: time 0.5-2 hrs; for Papp A→B: read-out: permeability
[6] = Permeability in PBS buffer measured after 18 hrs by PAMPA based LC-MS analysis; type: ADME; conditions: read-out: permeability
[7] = molecular target: Peptidyl-prolyl cis-trans isomerase A (Homo sapiens, UniProt P62937); assay: Binding affinity to CypA (unknown origin) assessed as inhibition constant by isomer specific proteolysis assay
[8] = Permeability across apical to basal side in human Caco-2 cells preincubated with verapamil for 30 mins followed by compound addition measured at 0.5 to 2 hrs by LC-MS analysis; type: ADME, cell-based; conditions: Caco-2, with verapamil (concentration not stated), time 0.5-2 hrs, read-out: permeability
[9] = Permeability across basal to apical side in human Caco-2 cells measured at 0.5 to 2 hrs by LC-MS analysis; type: ADME, cell-based; conditions: time 0.5-2 hrs, read-out: permeability
[10] = Oral bioavailability in ICR mouse at 20 mg/kg measured after 0.25 to 24 hrs by LC-MS/MS analysis; type: ADME, organism-based; conditions: in vivo, time 0.25-24 hrs
In short: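 Male ICR mice received 5 mg/kg iv via tail vein or 20 mg/kg po by gavage. Plasma was sampled serially up to 24 h via the saphenous vein, acetonitrile-precipitated and quantified by LC-MS/MS. F was derived from the po and iv AUC∞ values.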

[11] = Volume of distribution at steady state in ICR mouse at 5 mg/kg, iv measured after 0.08 to 24 hrs by LC-MS/MS analysis; conditions: in vivo, read-out: Vdss
[12] = Ratio of drug level in brain to plasma in ICR mouse plasma at 1 uM preincubated for 10 mins followed by compound addition measured after 60 mins by LC-MS/MS analysis; type: ADME, cell-free; conditions: read-out: BPR
[13] = Half life in ICR mouse at 5 mg/kg, iv measured after 0.08 to 24 hrs by LC-MS/MS analysis; conditions: in vivo
[14] = AUCinfinity in ICR mouse at 5 mg/kg, iv measured after 0.08 to 24 hrs by LC-MS/MS analysis; conditions: in vivo
[15] = Potency index, ratio of cyclosporin A BPR to test compound BPR for drug level in ICR mouse at 1 uM; type: ADME; conditions: in vivo
[16] = Half life in ICR mouse at 20 mg/kg, po measured after 0.25 to 24 hrs by LC-MS/MS analysis; type: ADME, organism-based; conditions: in vivo, time 0.25-24 hrs
[17] = Apparent volume of distribution in ICR mouse at 20 mg/kg, po measured after 0.25 to 24 hrs by LC-MS/MS analysis; type: ADME, organism-based; conditions: in vivo, time 0.25-24 hrs
[18] = Cmax in ICR mouse at 20 mg/kg, po measured after 0.25 to 24 hrs by LC-MS/MS analysis; type: ADME, organism-based; set-up: time upper 24 hrs, time lower 0.25 hrs, dose 20 mg/kg, route po; conditions: in vivo
[19] = Clearance in ICR mouse at 20 mg/kg, po measured after 0.25 to 24 hrs by LC-MS/MS analysis; type: ADME, organism-based; conditions: in vivo, time 0.25-24 hrs
In short: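 Male ICR mice (9 weeks, 33−37 g) given 20 mg/kg (10 mL/kg) by oral gavage. Plasma obtained by centrifugation at 4 °C, protein-precipitated with 4 volumes acetonitrile, and analysed by LC-MS/MS.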

[20] = AUCinfinity in ICR mouse at 20 mg/kg, po measured after 0.25 to 24 hrs by LC-MS/MS analysis; type: ADME, organism-based; set-up: dose 20 mg/kg, time upper 24 hrs, time lower 0.25 hrs, route po; conditions: in vivo
[21] = Tmax in ICR mouse at 20 mg/kg, po measured after 0.25 to 24 hrs by LC-MS/MS analysis; type: ADME, organism-based; conditions: in vivo, time 0.25-24 hrs

Chain of Peptidyl-prolyl cis-trans isomerase A (P62937 whole entry): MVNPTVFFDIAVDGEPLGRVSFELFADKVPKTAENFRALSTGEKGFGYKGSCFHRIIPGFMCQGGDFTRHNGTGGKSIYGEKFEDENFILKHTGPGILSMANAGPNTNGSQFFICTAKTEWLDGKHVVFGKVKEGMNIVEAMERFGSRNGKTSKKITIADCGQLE

| recovery [1] | recovery [2] | recovery [3] | Activity [4] | Papp A→B [5] | Papp at 18 h [6] | Ki [7] | Papp A→B [8] | Papp B→A [9] | Compound | also measured |
| --- | --- | --- | --- | --- | --- | --- | --- | --- | --- | --- |
| 76% | 88% | 112% | 60% | 0.05 ×10⁻⁶ cm/s | < 0.004 ×10⁻⁶ cm/s | 3 µM | 0.07 ×10⁻⁶ cm/s | 5.17 ×10⁻⁶ cm/s | CCC[C@@H]1NC(=O)[C@H](CC(C)C)N(C)C(=O)[C@H](C(C)C)N(C)C(=O)[C@H](CC(C)C)N(C)C(=O)[C@H](CC(C)C)N(C)C(=O)[C@@H](C)NC(=O)[C@H](CCC(N)=O)NC(=O)[C@H](CC(C)C)N(C)C(=O)[C@H](C(C)C)NC(=O)[C@H](CC(C)C)N(C)C(=O)CN(C)C1=O | – |
| 82% | 82% | – | 84% | – | 0.29 ×10⁻⁶ cm/s | 2.3 µM | 0.69 ×10⁻⁶ cm/s | 2.88 ×10⁻⁶ cm/s | CCC[C@@H]1NC(=O)[C@H](CC(C)C)N(C)C(=O)[C@H](C(C)C)N(C)C(=O)[C@H](CC(C)C)N(C)C(=O)[C@H](CC(C)C)N(C)C(=O)[C@@H](C)NC(=O)[C@H](C)NC(=O)[C@H](CC(C)C)N(C)C(=O)[C@H](C(C)C)NC(=O)[C@H](CC(C)C)N(C)C(=O)CN(C)C1=O (cyclo(A[dA][NMeL][NMeL][NMeV][NMeL][Nva][Sar][NMeL]V[NMeL])) | F [10]: 12%; Vd [11]: 4 L/kg; Kp at 1 h, 1 µM [12]: 0.62; Drug recovery ([3]; caco-2, time 1-2.5 hrs): 123%; half-life [13]: 4.8 h; AUC [14]: 8500 ng·h/mL; permeability [5]: 0.29 10^-6 cm/s; Ratio [15]: 5; half-life [16]: 3.1 h; Vz [17]: 22.2 L/kg; Cmax [18]: 1600 ng/mL; CL/F [19]: 82 mL/min/kg; AUC [20]: 4080 ng·h/mL; Tmax [21]: 0.8 h |
| 89% | 87% | 110% | 75% | 0.12 ×10⁻⁶ cm/s | < 0.009 ×10⁻⁶ cm/s | > 20 µM | 0.18 ×10⁻⁶ cm/s | 8.6 ×10⁻⁶ cm/s | CCC[C@@H]1NC(=O)[C@H](CC(C)C)N(C)C(=O)[C@H](CC(C)C)N(C)C(=O)[C@H](CC(C)C)N(C)C(=O)[C@H](CC(C)C)N(C)C(=O)[C@@H](C)NC(=O)[C@H](CCC(N)=O)NC(=O)[C@H](CC(C)C)N(C)C(=O)[C@H](C(C)C)NC(=O)[C@H](CC(C)C)N(C)C(=O)CN(C)C1=O (cyclo([NMeL][NMeL][NMeL][NMeL][Nva][Sar][NMeL]V[NMeL]Q[dA])) | – |
| – | – | – | – | 20 ×10⁻⁶ cm/s | – | – | – | – | CC(C)NCC(O)COc1cccc2ccccc12 (configuration not stated) [PROPRANOLOL] | – |
| 66% | 65% | 107% | 74% | 0.07 ×10⁻⁶ cm/s | 0.06 ×10⁻⁶ cm/s | > 20 µM | 0.34 ×10⁻⁶ cm/s | 0.61 ×10⁻⁶ cm/s | CCC[C@@H]1NC(=O)[C@H](CC(C)C)N(C)C(=O)[C@H](CC(C)C)N(C)C(=O)[C@H](CC(C)C)N(C)C(=O)[C@H](CC(C)C)N(C)C(=O)[C@@H](C)NC(=O)[C@H](C)NC(=O)[C@H](CC(C)C)N(C)C(=O)[C@H](C(C)C)NC(=O)[C@H](CC(C)C)N(C)C(=O)CN(C)C1=O | – |
| 88% | 85% | 78% | – | – | – | – | – | – | CC(C)NCC(O)COc1ccc(CC(N)=O)cc1 (configuration not stated) [ATENOLOL] | – |

From ChEMBL document CHEMBL5149989, “Interplay among Conformation, Intramolecular Hydrogen Bonds, and Chameleonicity in the Membrane Permeability and Cyclophilin A Binding of Macrocyclic Peptide Cyclosporin O Derivatives” (J Med Chem, 2021)
